In brackets after ≈: the same amount, converted by molar mass.
Columns and labels:
Rattus norvegicus [1] = assay: Antiinflammatory activity in Wistar rat assessed as protection against carrageenan-induced paw edema at 100 mg/kg, po administered 1 hr before carrageenan challenge measured after 1 hr; type: functional
MCF7 [2] = assay: Cytotoxicity against estrogen receptor-positive human MCF7 cells assessed as inhibition of cell proliferation at 6 ug/ml after 24 hrs by MTT assay; type: functional; conditions: MCF7, 24 h
Summary of the method: (§1)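 MTT assay on MCF-7 human breast cancer cells, Taxol as reference; percentage inhibition of cell proliferation read at graded concentrations from 0.1 to 50 μg/mL (typically five or six levels per compound); IC50 in μg/mL derived from the inhibition series.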

MCF7 [3] = assay: Cytotoxicity against estrogen receptor-positive human MCF7 cells assessed as inhibition of cell proliferation at 2 ug/ml after 24 hrs by MTT assay; type: functional; conditions: MCF7, 24 h; summary of the method: as §1
Staphylococcus aureus [4] = assay: Antibacterial activity against Staphylococcus aureus after 18 to 24 hrs by broth microdilution method; type: functional
Staphylococcus aureus [5] = assay: Antibacterial activity against Staphylococcus aureus at […] after 24 hrs by agar diffusion method; type: functional
Summary of the method: (§2)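 Single-concentration antibacterial screen at 100 μg/50 μL per test against the standard bacterial strains.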

Rattus norvegicus [6] = assay: Antiinflammatory activity in Wistar rat assessed as protection against carrageenan-induced paw edema at 100 mg/kg, po administered 1 hr before carrageenan challenge measured after 2 hrs; type: functional
Bacillus subtilis [7] = assay: Antibacterial activity against Bacillus subtilis at […] after 24 hrs by agar diffusion method; type: functional; summary of the method: as §2
MCF7 [8] = assay: Cytotoxicity against estrogen receptor-positive human MCF7 cells assessed as inhibition of cell proliferation at 0.5 ug/ml after 24 hrs by MTT assay; type: functional; conditions: MCF7, 24 h; summary of the method: as §1
MCF7 [9] = assay: Cytotoxicity against estrogen receptor-positive human MCF7 cells assessed as inhibition of cell proliferation at 8 ug/ml after 24 hrs by MTT assay; type: functional; conditions: MCF7, 24 h; summary of the method: as §1
Rattus norvegicus [10] = assay: Antiinflammatory activity in Wistar rat assessed as protection against carrageenan-induced paw edema at 100 mg/kg, po administered 1 hr before carrageenan challenge measured after 3 hrs; type: functional
Rattus norvegicus [11] = assay: Antiinflammatory activity in Wistar rat assessed as protection against carrageenan-induced paw edema at 100 mg/kg, po administered 1 hr before carrageenan challenge measured after 4 hrs; type: functional
Bacillus subtilis [12] = assay: Antibacterial activity against Bacillus subtilis after 18 to 24 hrs by broth microdilution method; type: functional
MCF7 [13] = assay: Cytotoxicity against estrogen receptor-positive human MCF7 cells assessed as inhibition of cell proliferation after 24 hrs by MTT assay; type: functional, cell-based; conditions: Homo sapiens, MCF7, 24 h; read-out: IC50; summary of the method: as §1
Escherichia coli [14] = assay: Antibacterial activity against Escherichia coli after 18 to 24 hrs by broth microdilution method; type: functional
Pseudomonas aeruginosa [15] = assay: Antibacterial activity against Pseudomonas aeruginosa at 100 ug/[…] after 24 hrs by agar diffusion method; type: functional; summary of the method: as §2
Escherichia coli [16] = assay: Antibacterial activity against Escherichia coli at […] after 24 hrs by agar diffusion method; type: functional; summary of the method: as §2
Pseudomonas aeruginosa [17] = assay: Antibacterial activity against Pseudomonas aeruginosa after 18 to 24 hrs by broth microdilution method; type: functional
Rattus norvegicus [18] = assay: Antiinflammatory activity in Wistar rat assessed as protection against carrageenan-induced paw edema at 100 mg/kg, po administered 1 hr before carrageenan challenge measured after 30 mins; type: functional
MCF7 [19] = assay: Cytotoxicity against estrogen receptor-positive human MCF7 cells assessed as inhibition of cell proliferation at 4 ug/ml after 24 hrs by MTT assay; type: functional; conditions: MCF7, 24 h; summary of the method: as §1
MCF7 [20] = assay: Cytotoxicity against estrogen receptor-positive human MCF7 cells assessed as inhibition of cell proliferation at 1 ug/ml after 24 hrs by MTT assay; type: functional; conditions: MCF7, 24 h; summary of the method: as §1
MCF7 [21] = assay: Cytotoxicity against estrogen receptor-positive human MCF7 cells assessed as inhibition of cell proliferation at 5 ug/ml after 24 hrs by MTT assay; type: functional; conditions: MCF7, 24 h; summary of the method: as §1
MCF7 [22] = assay: Cytotoxicity against estrogen receptor-positive human MCF7 cells assessed as inhibition of cell proliferation at 0.25 ug/ml after 24 hrs by MTT assay; type: functional; conditions: MCF7, 24 h; summary of the method: as §1
MCF7 [23] = assay: Cytotoxicity against estrogen receptor-positive human MCF7 cells assessed as inhibition of cell proliferation at 0.1 ug/ml after 24 hrs by MTT assay; type: functional; conditions: MCF7, 24 h; summary of the method: as §1
MCF7 [24] = assay: Cytotoxicity against estrogen receptor-positive human MCF7 cells assessed as inhibition of cell proliferation at 2.5 ug/ml after 24 hrs by MTT assay; type: functional; conditions: MCF7, 24 h; summary of the method: as §1

Structure (SMILES)	Activity (Rattus norvegicus [1]) [%]	inhibition zone (IZ) (Staphylococcus aureus [5]) [mm]	Activity (Rattus norvegicus [6]) [%]	inhibition zone (IZ) (Bacillus subtilis [7]) [mm]	inhibition at 0.5 µg/mL (MCF7 [8]) [%]	Activity (Rattus norvegicus [10]) [%]	Activity (Rattus norvegicus [11]) [%]	IC50 (MCF7 [13]) [µg/mL]	inhibition zone (IZ) (Pseudomonas aeruginosa [15]) [mm]	inhibition zone (IZ) (Escherichia coli [16]) [mm]	Activity (Rattus norvegicus [18]) [%]	inhibition at 1 µg/mL (MCF7 [20]) [%]	also measured
CC1=NN=C2OC(N)=C(C#N)C(c3ccc(Oc4nc(Cl)c(Cl)cc4Cl)cc3)C12 (stereo unspecified)	50	15	67.1	20	5.34	72	54.9	4.46 (≈ 9.95 µM)	14	22	29.4	17.4	inhibition at 6 µg/mL (MCF7 [2]): 65.2%; inhibition at 2 µg/mL (MCF7 [3]): 31.9%; MIC (Staphylococcus aureus [4]): 3.12 µg/mL (≈ 6.96 µM); inhibition at 8 µg/mL (MCF7 [9]): 68.6%; MIC (Bacillus subtilis [12]): 6.25 µg/mL (≈ 13.9 µM); MIC (Escherichia coli [14]): 1.56 µg/mL (≈ 3.48 µM); MIC (Pseudomonas aeruginosa [17]): 3.12 µg/mL (≈ 6.96 µM); inhibition at 4 µg/mL (MCF7 [19]): 42.5%
Cc1[nH]nc2c1C(c1cccc(Oc3ccccc3)c1)C(C#N)=C(N)O2 (stereo unspecified)	33.3	7	47.9	9	20.2	66.6	61.5	1.63 (≈ 4.73 µM)	11	9	17.6	43.5	inhibition at 5 µg/mL (MCF7 [21]): 83.7%; inhibition at 0.25 µg/mL (MCF7 [22]): 14%; inhibition at 0.1 µg/mL (MCF7 [23]): 8.26%; inhibition at 2.5 µg/mL (MCF7 [24]): 68.6%
